Experiment [1] relates to Salmonella enterica. As to the kind of experiment: Antibacterial activity against Salmonella Typhimurium ATCC 14028. It counts as functional, Salmonella enterica subsp. enterica serovar Typhimurium.
In experiment [2] the test system is Micrococcus luteus. As to the kind of experiment: Antibacterial activity against Micrococcus luteus IFO 12708. In kind it is functional.
Experiment [3] relates to Bacillus subtilis. As to the kind of experiment: Antibacterial activity against Bacillus subtilis ATCC 6633. In kind it is functional.
In experiment [4] the test system is Staphylococcus aureus. As to the kind of experiment: Antibacterial activity against Staphylococcus aureus […]. It counts as functional.
Experiment [5] concerns the target T1, Sortase A (Staphylococcus aureus, UniProt Q9S446).
T1 sequence (Q9S446 whole entry): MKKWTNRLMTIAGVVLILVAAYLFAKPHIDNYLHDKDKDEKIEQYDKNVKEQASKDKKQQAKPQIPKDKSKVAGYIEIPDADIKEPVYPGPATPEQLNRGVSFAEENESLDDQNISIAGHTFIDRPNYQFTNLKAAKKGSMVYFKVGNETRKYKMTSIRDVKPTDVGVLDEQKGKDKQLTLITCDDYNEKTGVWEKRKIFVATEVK
The experiment is described as follows: Inhibition of Staphylococcus aureus sortase A after 1 hr in the presence of fluorescent peptide Dabcul-QALPETGEE-Edans by fluorimetry. Put shortly:
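p-Hydroxymercuribenzoic acid (p-HMB) run alongside as the positive control.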

The test system of experiment [6] is K562. The experiment is described as follows: Cytotoxicity against human K562 cells assessed as viable cells after 72 hrs by MTS/PMS assay. It counts as functional, cell-based. The conditions noted are these: K562, 72 h.
Experiment [7] concerns Escherichia coli. The experiment is described as follows: Antibacterial activity against Escherichia coli ATCC 25922. It counts as functional.
The subject of experiment [8] is Proteus vulgaris. The experiment is described as follows: Antibacterial activity against Proteus vulgaris ATCC 3851. In kind it is functional.
Experiment [9] addresses T2, Sortase A (Staphylococcus aureus) (UniProt Q9S446).
T2 sequence (whole entry): T1 sequence (Q9S446 whole entry)
As to the kind of experiment: Selectivity ratio, inhibition of recombinant sortase A from Staphylococcus aureus of drug over the para-(hydroxymercury)benzoic acid sodium salt.

Structures are written as SMILES. Values after ≈ are worked out from the molar mass of the structure shown.

`O=C1C=C[C@]2(C=C1Br)CCNC1=C2C2=NCCc3c[nH]c(c32)C1=O`: the minimal inhibitory concentration (MIC) – broadly, the lowest concentration that inhibits growth of the organism – in experiment [1] was 50 µg/mL (≈ 130 µM); in experiment [2] it was 50 µg/mL (≈ 130 µM); in [3], 50 µg/mL (≈ 130 µM); in experiment [4] it was 100 µg/mL (≈ 260 µM); in experiment [7] it was greater than 100 µg/mL; in experiment [8], 25 µg/mL (≈ 65.1 µM). The IC50 – broadly, the concentration at which inhibition is half-maximal – in experiment [5] amounted to 186 µM; in experiment [6], 1.3 µM.
For `O=C1C2=C3C4=[N+](CCc5c[nH]c1c54)C1[C@H](O)CC(=O)[C@@]3(C[C@@H](O)N2)[C@H]1O`, the MIC in experiment [1] is greater than 100 µg/mL; in [2], 50 µg/mL; in experiment [3] it was greater than 100 µg/mL; in experiment [4] it was greater than 100 µg/mL; in [7] it was greater than 100 µg/mL; in [8] it was greater than 100 µg/mL. For the same compound, the Selectivity ratio in experiment [9] was found to be 10. Besides, the values for the IC50 in experiment [5] and in experiment [6] were 6.5 µM and 2.2 µM, respectively.
For `O=C1C=CC2(C=C1)CCNC1=C2C2=NCCc3c[nH]c(c32)C1=O` [DIDEBROMODISCORHABDIN C], the MIC in experiment [1], in experiment [2], in [3], in experiment [4], in experiment [7] and in experiment [8] was greater than 100 µg/mL throughout. For the same compound, the IC50 in experiment [5] was 127 µM; in [6] it was 21 µM.
Take `O=C1C2=C3C4=[N+](CCc5c[nH]c1c54)C1C(=O)C=C4S[C@@H](C[C@@]43[C@H]1O)N2`: the MIC in experiment [1] is 100 µg/mL; in [2] it was 12.5 µg/mL; in experiment [3], 25 µg/mL; in [4] it was 50 µg/mL; in experiment [7], greater than 100 µg/mL; in [8] it was 100 µg/mL. For the same compound, the half-maximal inhibitory concentration (IC50) was 130 µM in experiment [5] and 4.5 µM in experiment [6].
For `O=C1C(Br)=CC2(C=C1Br)CCNC1=C2C2=NCCc3c[nH]c(c32)C1=O` [DISCORHABDIN C], the minimal inhibitory concentration (MIC) in [1] was greater than 100 µg/mL; in experiment [2], 12.5 µg/mL (≈ 27 µM); in experiment [3], 25 µg/mL (≈ 54 µM); in experiment [4], greater than 100 µg/mL; in experiment [7], greater than 100 µg/mL; in experiment [8], 50 µg/mL (≈ 108 µM). For the same compound, the concentration for half-maximal inhibition (IC50) in experiment [5] was 165 µM; in [6] it was 25.2 µM.
With `O=C1C2=C3C4=[N+](CCc5c[nH]c1c54)C1[C@H](O)C=C4S[C@@H](C[C@@]43[C@H]1O)N2`, the minimum inhibitory concentration (MIC) was greater than 100 µg/mL in [1]; 25 µg/mL in experiment [2]; 100 µg/mL in [3]; greater than 100 µg/mL in experiment [4]; greater than 100 µg/mL in experiment [7]; 50 µg/mL in [8]. Further, the IC50 in experiment [5] came to 192 µM; in experiment [6], 2.5 µM.
In the case of `COc1cccc2c1C(=O)c1c(O)c3c(c(O)c1C2=O)C[C@@](O)(C(=O)CO)C[C@@H]3O[C@H]1C[C@H](N)[C@H](O)[C@H](C)O1` [DOXORUBICIN], in experiment [6], the IC50 came to 8.5 µM.
`CO[C@H]1C2C(=O)C=C3S[C@H]4C[C@]31C1=C(N4)C(=O)c3[nH]cc4c3C1=[N+]2CC4`: the MIC was 100 µg/mL in [1]; 12.5 µg/mL in experiment [2]; 50 µg/mL in [3]; 50 µg/mL in experiment [4]; greater than 100 µg/mL in experiment [7]; 100 µg/mL in experiment [8]. Also, the IC50 stood at 146 µM in [5] and 2.5 µM in experiment [6].
In the case of `O=C1C2=C3C4=[N+](CCc5c[nH]c1c54)C1C[C@@]34C[C@@H](N2)SC4=CC1=O`, the MIC in experiment [1] is greater than 100 µg/mL; in [2], 6.25 µg/mL; in [3] it was 25 µg/mL; in experiment [4], 100 µg/mL; in experiment [7], greater than 100 µg/mL; in experiment [8] it was greater than 100 µg/mL. The IC50 in experiment [6] worked out at 6.1 µM.
`O=C1C=C2S[C@H]3C[C@]2(C=C1Br)C1=C(N3)C(=O)c2[nH]cc3c2C1=NCC3` [(+)-DISCORHABDIN B]: the MIC in experiment [1] is 100 µg/mL (≈ 241 µM); in experiment [2] it was 25 µg/mL (≈ 60.3 µM); in experiment [3] it was 12.5 µg/mL (≈ 30.2 µM); in experiment [4], 50 µg/mL (≈ 121 µM); in [7], greater than 100 µg/mL; in experiment [8], 3.12 µg/mL (≈ 7.54 µM). For the same compound, the values for the IC50 in experiment [5] and in experiment [6] were 132 µM and 7.2 µM, respectively.
For the compound `O=C1C2=C3C4=[N+](CCc5c[nH]c1c54)C1C[C@@]34C[C@@H](N2)SC4=C[C@H]1O`, the MIC in experiment [1] is greater than 100 µg/mL; in [2] it was 25 µg/mL; in experiment [3] it was 25 µg/mL; in [4], greater than 100 µg/mL; in experiment [7], greater than 100 µg/mL; in [8] it was 50 µg/mL. In addition, the IC50 in [5] was 75.7 µM; in [6] it was 2.1 µM.
Take `CC1(C)S[C@@H]2[C@H](NC(=O)[C@H](N)c3ccccc3)C(=O)N2[C@H]1C(=O)O` [AMPICILLIN]: the MIC stood at 3.12 µg/mL (≈ 8.93 µM) in experiment [1]; 1.56 µg/mL (≈ 4.46 µM) in experiment [2]; 1.56 µg/mL (≈ 4.46 µM) in [3]; 1.56 µg/mL (≈ 4.46 µM) in experiment [4]; 12.5 µg/mL (≈ 35.8 µM) in experiment [7]; 3.12 µg/mL (≈ 8.93 µM) in experiment [8].
`O=C1C=C[C@@]23C[C@@H](NC4=C2C2=NCCc5c[nH]c(c52)C4=O)SC3=C1` [1-DEBROMODISCORHABDIN B]: the MIC in experiment [1] is 50 µg/mL (≈ 149 µM); in experiment [2], 25 µg/mL (≈ 74.5 µM); in [3] it was 12.5 µg/mL (≈ 37.3 µM); in experiment [4] it was 25 µg/mL (≈ 74.5 µM); in experiment [7], greater than 100 µg/mL; in experiment [8], 50 µg/mL (≈ 149 µM). For the same compound, the values for the IC50 in experiment [5] and in [6] were 160 µM and 25 µM, respectively.
For the compound `O=C1C2=C(C3=NCCc4c[nH]c1c43)C1(C=C(Br)C(O)C(Br)=C1)CCN2` (centres undefined) [DIHYDRODISCORHABDIN C], the MIC in [1] was greater than 100 µg/mL; in experiment [2], 100 µg/mL (≈ 215 µM); in [3] it was 100 µg/mL (≈ 215 µM); in [4], greater than 100 µg/mL; in experiment [7] it was greater than 100 µg/mL; in experiment [8] it was greater than 100 µg/mL. For the same compound, the figures for the IC50 in experiment [5] and in experiment [6] were greater than 300 µM and 20.2 µM, respectively.
As to `O=C1C(NCCc2ccc(O)cc2)=CC2=NCCc3c[nH]c1c32` [MAKALUVAMINE D], the minimum inhibitory concentration (MIC) in experiment [1] is 100 µg/mL (≈ 325 µM); in experiment [2], 50 µg/mL (≈ 163 µM); in experiment [3], 25 µg/mL (≈ 81.3 µM); in experiment [4], greater than 100 µg/mL; in [7], greater than 100 µg/mL; in [8] it was greater than 100 µg/mL. In addition, the IC50 was determined as 148 µM in experiment [5] and 24.6 µM in [6].
`O=C1C(NC2Cc3cc(Br)c(O)cc3S2)=CC2=NCCc3c[nH]c1c32` (centres undefined) [MAKALUVAMINE F]: the MIC in experiment [1] is 100 µg/mL (≈ 240 µM); in experiment [2], 3.12 µg/mL (≈ 7.51 µM); in [3], 12.5 µg/mL (≈ 30 µM); in experiment [4] it was 50 µg/mL (≈ 120 µM); in [7], greater than 100 µg/mL; in experiment [8], 25 µg/mL (≈ 60.1 µM). In addition, the IC50 in experiment [5] worked out at 175 µM; in experiment [6] it was 8.9 µM.

The values are drawn from ChEMBL document CHEMBL1154888, “Discorhabdins from the Korean marine sponge Sceptrella sp” (J Nat Prod, 2010).
